What was measured:
Format in all cases: functional
Rattus norvegicus [1] = test: Anti-passive cutaneous anaphylaxis activity in rat (intravenous administration); details: read-out: ID50 (the source's name)
Method in brief: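 Male Sprague-Dawley rats (8 weeks, ~280 g) were sensitized passively. Antiserum was raised with egg albumin im plus killed B. pertussis ip, and diluted fourfold. Four 0.05-mL intradermal dorsal injections were given, with a 72-h latency. Challenge was iv with 5 mg egg albumin plus 10 mg Evans blue in 1 mL saline. Drug in saline or PEG 400 was given iv immediately before challenge. Dye leakage area was read at 30 min. ID50 came from a least-squares log dose–area fit.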

Rattus norvegicus [2] = test: Compound was evaluated for anti passive cutaneous anaphylaxis activity in nonfasted rat, administered through intravenous route; details: oral, in the assay text read “oral” for “intravenous”, read-out: ID50 (the source's name)
Rattus norvegicus [3] = test: Compound was evaluated for anti passive cutaneous anaphylaxis activity in nonfasted rats administered oral route; details: read-out: ID50 (the source's name)
Method in brief: (§1)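 Homologous rat PCA in male Sprague-Dawley rats (8 weeks, ~280 g). Skin sites received 72 h of exposure to fourfold-diluted egg albumin antiserum. Drug was suspended in 5% gum arabic and given orally 5 min before iv challenge with egg albumin and Evans blue. Rats were bled 30 min later and dye leakage area (mm2) was measured. ID50 came from least-squares log dose regression, with Fieller fiducial limits.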

Rattus norvegicus [4] = test: Compound was evaluated for anti passive cutaneous anaphylaxis activity in fasted rats administered oral route; details: read-out: ID50 (the source's name); method in brief: as §1
Rattus norvegicus [5] = test: Compound was evaluated for anti passive cutaneous anaphylaxis activity in fasted rat, administered through intravenous route; details: oral, in the assay text read “oral” for “intravenous”, read-out: ID50 (the source's name)

Structure (SMILES)	ED50 (Rattus norvegicus [1]) [mg/kg]	further results
CNc1nc2oc3ccc(C(C)C)cc3c(=O)c2cc1C(=O)O	0.39	–
CCc1ccc2oc3nc(N)c(C(=O)O)cc3c(=O)c2c1	0.14	ED50 (Rattus norvegicus [2]): 5.4 mg/kg
O=C(O)c1cnc2oc3ccccc3c(=O)c2c1	0.63	–
O=c1c2ccccc2oc2ncc(-c3nn[nH]n3)cc12	0.44	–
Cc1ccc2oc3nc(O)c(C(=O)O)cc3c(=O)c2c1	0.1	–
CCONc1nc2oc3ccc(C(C)C)cc3c(=O)c2cc1C(=O)O	0.014	–
CONc1nc2oc3ccc(C(C)C)cc3c(=O)c2cc1C(=O)O	0.0076	ED50 (Rattus norvegicus [3]): 4.6 mg/kg; ED50 (Rattus norvegicus [4]): 0.59 mg/kg
CCc1ccc2oc3nc(C)c(C(=O)O)cc3c(=O)c2c1	0.73	–
CCc1ccc(O)c(C(=O)c2cc(C(=O)O)c(C)nc2O)c1	> 20	–
CCc1ccc2oc3nc(OC)c(C(=O)O)cc3c(=O)c2c1	0.5	–
COc1ccc2oc3nc(O)c(C(=O)O)cc3c(=O)c2c1	0.042	–
CC(C)c1ccc2oc3nc(O)c(C(=O)O)cc3c(=O)c2c1	0.02	–
O=C(O)c1cc2c(=O)c3ccccc3oc2nc1O	0.62	–
CCc1ccc2oc3nc(O)c(C(=O)O)cc3c(=O)c2c1	0.041	–
CC(C)(C)c1ccc2oc3ncc(-c4nn[nH]n4)cc3c(=O)c2c1	0.047	ED50 (Rattus norvegicus [3]): 6 mg/kg
CCc1ccc2oc3ncc(-c4nn[nH]n4)cc3c(=O)c2c1	0.11	ED50 (Rattus norvegicus [3]): 6.4 mg/kg

Structure (SMILES)	ED50 (Rattus norvegicus [1]) [mg/kg]	further results
CC(C)c1ccc2oc3ncc(C(=O)O)cc3c(=O)c2c1	0.059	ED50 (Rattus norvegicus [3]): 1.2 mg/kg
Cc1cc(C)c2oc3ncc(-c4nn[nH]n4)cc3c(=O)c2c1	0.31	–
CC(C)c1ccc2oc3nc(N)c(-c4nn[nH]n4)cc3c(=O)c2c1	0.064	–
CONc1nc2oc3ccc(C(C)C)cc3c(=O)c2cc1-c1nn[nH]n1	0.19	–
CCCCONc1nc2oc3ccc(C(C)C)cc3c(=O)c2cc1C(=O)O	0.028	ED50 (Rattus norvegicus [3]): 3.5 mg/kg
COc1cccc2c(=O)c3cc(C(=O)O)c(O)nc3oc12	0.1	–
COc1cccc2c(=O)c3cc(C(=O)O)c(N)nc3oc12	0.45	–
Cc1cc(C)c2oc3nc(O)c(C(=O)O)cc3c(=O)c2c1	0.12	–
O=c1c2cc(-c3nn[nH]n3)cnc2oc2ccc3ccccc3c12	0.84	–
CC(C)c1ccc2oc3nc(NO)c(C(=O)O)cc3c(=O)c2c1	0.018	ED50 (Rattus norvegicus [3]): 1 mg/kg
CC(C)c1ccc2oc3ncc(-c4nn[nH]n4)cc3c(=O)c2c1	0.0096	ED50 (Rattus norvegicus [3]): 0.46 mg/kg; ED50 (Rattus norvegicus [4]): 0.034 mg/kg
CCCCc1ccc2oc3nc(N)c(C(=O)O)cc3c(=O)c2c1	1.1	–
CCc1ccc2oc3ncc(C(=O)O)cc3c(=O)c2c1	0.034	ED50 (Rattus norvegicus [2]): 0.95 mg/kg; ED50 (Rattus norvegicus [5]): 0.18 mg/kg
CC(C)c1ccc2oc3nc(N)c(C(=O)O)cc3c(=O)c2c1 [AMLEXANOX]	0.032	ED50 (Rattus norvegicus [3]): 6.1 mg/kg; ED50 (Rattus norvegicus [4]): 0.73 mg/kg
O=C([O-])c1cc(=O)c2c(OCC(O)COc3cccc4oc(C(=O)[O-])cc(=O)c34)cccc2o1.[Na+].[Na+] [CROMOLYN SODIUM]	1.4	–

Source: ChEMBL document CHEMBL1122988, “Studies on antianaphylactic agents. 7. Synthesis of antiallergic 5-oxo-5H-[1]benzopyrano[2,3-b]pyridines” (1985)
